KCC2 mod: modulates chloride dependent transport by human KCC2. Q9H2X9. KCC2 cells, thallium flux FluoZin-2 fluorescence. B-score of Tl+ flux slope (higher = more flux/activation; lower = inhibition) at 10 µM. actives 2.2% (n = 190,000). AID 1456;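 active = thallium flux slope and its plate-corrected score both differing from the plate sample mean at a set confidence after two filtering rounds, in either direction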;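 note: slope of fluorescence scaled to starting intensity during 10 to 20 s after thallium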
WT yeast gro inh: growth inhibition of WT yeast, mitochondrial fusion screen. mitochondrial fusion phenotypic screen, WT strain. inhibition, % at 10 µM. actives 2.1% (n = 190,000). AID 1362; in the data active = inhibition above about 58%; tested in S. cerevisiae
L major viab: Leishmania major promastigote growth inhibition | inhibition, % at 10 µM | actives 9% (n = 200,000) | Leishmania major promastigotes, resazurin fluorescence viability; in the data active = inhibition above about 50%;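 note: promastigotes grown with compound for 44 hours at 28 °C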
Diaph inh CS: inhibits diaphorase or chemically oxidizes, flagging diaphorase assay artifacts; diaphorase resazurin-to-resorufin fluorescence, NADH, 16 min; bacterial (C. kluyveri) enzyme, not human; inhibition, % at 20 µM; actives 0.69% (n = 190,000); AID 1217;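 active = primary screen inhibition at 20 µM above a set limit, cut at about 50% in these data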
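Assay system: diaphorase enzyme from Clostridium kluyveri; Input: enzyme working solution with 0.14 U/mL diaphorase; Timing: 16 min at room temperature; Technique: resorufin fluorescence, excitation 544 nm, emission 590 nm; Benchmarks: positive control minus NADH, DMSO neutral control.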
Diaphorase act: counter-screen for diaphorase-based assays: diaphorase activators and chemical reducers. Diaphorase/resazurin coupled assay, resorufin fluorescence, 16 min; stronger effect = higher value; 1 = vehicle wells, 0 = NADH-free wells. activation factor at 20 µM. actives 0.005% (n = 190,000). AID 1229;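 active = diaphorase activity raised at least twofold by the compound at 20 µM; inactive = activation factor below 2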
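Material: purified diaphorase enzyme from Clostridium kluyveri / Medium: HEPES pH 7.4 buffer with MgCl2 and Tween 20 / Schedule: enzyme reaction of 16 min at room temperature / Measured by: resorufin fluorescence, excitation 544 nm, emission 590 nm / Evaluation: rise in resorufin formation, marking diaphorase activation or chemical reduction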
ROMK mod: human ROMK K+ channel modulation, primary screen | Tet-inducible ROMK, thallium flux fluorescence; actives lie on both sides | AID 1918 | B-score at 10 µM | actives 2% (n = 130,000) | P48048;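 active = signal ratio slope over the read window, or its plate-corrected B-score, at least 3 SD from the plate mean, either direction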;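 note: B-score of the F/F0 ratio slope over 7 to 12 s after thallium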
Numbers stand for hits; i = inactive; nt = no result shown. Rows were chosen to be rich in hits. Some 12% of all compounds tested hit in one or more screens of this group.

SMILES	KCC2 mod	WT yeast gro inh	L major viab	Diaph inh CS	Diaphorase act	ROMK mod
COC(=O)c1c(C)[nH]c(C(=O)NCc2ccco2)c1C	i	i	i	i	i	i
CCCCCCCN1C2=NCCCN2c2ccccc21	i	i	70.5	i	i	i
O=[N+]([O-])c1cn(Cc2ccc(Cl)cc2)cn1	i	i	64	i	i	i
CCc1ccc(N(C(=O)CNC(=O)c2cccs2)C(C(=O)NC(C)(C)C)c2cc(OC)c(OC)c(OC)c2)cc1 (configuration not stated)	nt	i	i	i	i	nt
Oc1ccc(N=Cc2cc(Br)c(N3CCOCC3)o2)cc1	i	i	67	i	i	i
COc1ccc(-n2cc(CN3CCC(OC)CC3)c(-c3cccc(F)c3)n2)cc1	i	i	i	i	i	i
COc1cc(/C=N\Nc2nc3ccccc3[nH]2)cc(OC)c1OC	nt	i	56.7	i	i	i
O=C(NC1CCN(Cc2ccccc2)CC1)C1COc2ccccc2O1 (configuration not stated)	i	i	92	i	i	i
CCOC(=O)c1c(C)c(-c2ccccc2)n(CC(=O)NCCCN(CC)CC)c1C	i	i	51	i	i	i
CN(C(=O)COC(=O)/C=C/c1ccc2ccccc2n1)C1CCS(=O)(=O)C1 (configuration not stated)	i	i	i	i	i	i
CN1CCN(C(=S)Nc2cccc(C(F)(F)F)c2)CC1	i	i	82.7	i	i	i
O=C(Nc1ccc(CN2CCOCC2)cc1)c1cc2ccccc2o1	i	i	i	i	i	nt
COc1ccc(C(=O)Nc2cccc(C(=O)NCc3ccco3)c2)cc1	i	i	i	i	i	i
C/C(=N\NC(=O)C(C)Oc1ccc([N+](=O)[O-])cc1)c1ccccn1 (configuration not stated)	i	i	100	i	i	nt

Source: PubChem BioAssay (several laboratories)
